FGF22 binding: binders of recombinant human FGF22 by thermal shift. SYPRO orange fluorescence; percent of sucrose octasulfate shift, DMSO zero. 1.5% of 340,000 active. Q9HCT0. AID 651658. activity (Tm shift, normalised), % at 9.99 µM;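 active = mean Tm shift, scaled 0 neutral to 100 positive control, at about 1.3% or above, every replicate too, limit read from the data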
NR2E3 ag-1: agonists of human NR2E3 nuclear receptor. CHO-S Gal4-NCOR/VP16-NR2E3 two-hybrid, luciferase. inhibition of corepressor binding, % at 3.98 µM. 0.35% of 360,000 active. AID 602229;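 active = inhibition above the mean of all tested compounds plus 3 SD, cut at about 70% in these data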;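 note: 0% = DMSO with NR2E3 transfected cells and 100% = cells lacking NR2E3 construct; higher means lower luciferase signal from less NR2E3 corepressor binding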
Target sequence (Q9Y5X4 whole entry, looked up, the tested form may be a part): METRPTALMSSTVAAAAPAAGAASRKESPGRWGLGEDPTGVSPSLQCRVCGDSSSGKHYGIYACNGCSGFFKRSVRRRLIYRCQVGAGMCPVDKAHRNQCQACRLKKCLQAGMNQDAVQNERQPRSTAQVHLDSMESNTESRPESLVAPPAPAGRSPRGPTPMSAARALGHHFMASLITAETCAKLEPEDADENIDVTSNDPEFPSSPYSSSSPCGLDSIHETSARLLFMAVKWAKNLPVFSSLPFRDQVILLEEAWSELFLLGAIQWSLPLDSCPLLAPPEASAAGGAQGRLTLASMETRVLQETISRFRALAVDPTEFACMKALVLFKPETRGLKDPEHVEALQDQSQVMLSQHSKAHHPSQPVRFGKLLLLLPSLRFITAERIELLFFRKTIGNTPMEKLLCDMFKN
697 NFkB inh: lowers PMA/ionomycin-induced NF-kB signal in 697 B cells; 697 B-cell NF-kB luciferase reporter, 16 h; inhibition, % at 4 µM; 0.33% of 330,000 active; AID 435022; in the data active = inhibition above about 35%
NR2E3 ag-2: agonists of human nuclear receptor NR2E3; 0.12% of 320,000 active; inhibition of corepressor binding, % at 4.78 µM; Q9Y5X4; GST-NR2E3/biotin-RetCOR TR-FRET, 1536-well;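 active = percent inhibition above the cutoff of mean plus 3 SD of all tested compounds, set per screening campaign, cut at about 20% in these data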;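 note: 0% = DMSO wells and 100% = biotin wells as full block of FRET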
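Material: NR2E3–RetCOR corepressor complex / Incubation: Compound–protein incubation for 5 h at 4 °C / Dosing: compound at 4.8 µM, single dose / Detection: time-resolved FRET / Benchmarks: high control biotin, low control 0.6% DMSO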
Jurkat NFkB inh: inhibitors of the PMA/ionomycin-induced NF-kB reporter in Jurkat cells. 0.53% of 330,000 active. PMA/ionomycin-induced NF-kB luciferase reporter, luminescence. inhibition, % at 4 µM. AID 435003; in the data active = inhibition above about 50%
miR-122 sensor: inhibitors of miR-122 in Huh7 cells | Huh7 miR-122 Renilla luciferase sensor, 48 h; neutral wells = 0, positive control = 100 | activation (reporter increase), % at 12.5 µM | 0.3% of 340,000 active | AID 602342;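 active = mean replicate activation score at least 90 and every replicate individually at or above 90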;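 note: higher luciferase means less miR-122 activity so hits act as miR-122 inhibitors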
Starred values were filed as active, the others as inactive; nt = no result shown; ! = not confirmed by another sample; [ ] = remark or other dose. Hits are enriched below; roughly 2.2% of the tested compounds scored in any of these assays.

SMILES | FGF22 binding | NR2E3 ag-1 | 697 NFkB inh | NR2E3 ag-2 | Jurkat NFkB inh | miR-122 sensor
COc1ccc(CN(C)C[C@H]2OCCCC[C@H](C)Oc3ccc(NS(=O)(=O)c4cn(C)cn4)cc3C(=O)N([C@@H](C)CO)C[C@@H]2C)cc1 | 1 | nt | nt | nt | nt | 6[16.7 µM]
O=C1C2C3C=CC(C3)C2C(=O)N1c1ccncc1 (stereo not given) | nt | -26 | -5 | 2 | -5 | -8
CS(=O)(=O)N1N=C(c2ccco2)CC1c1ccc(Br)cc1 (stereo not given) | 44* | -18 | -44 | -4 | -35 | nt
C[C@@H]1CN([C@H](C)CO)C(=O)c2cc(NC(=O)Nc3ccc(F)cc3)ccc2O[C@H]1CN(C)S(C)(=O)=O | 0 | nt | nt | nt | nt | -2[16.7 µM]
O=C(COC(=O)c1ccc2ccccc2n1)Nc1cccc(S(=O)(=O)NC2=NCCCCC2)c1 | 43* | -4 | 6 | 9 | -11 | nt
COC(=O)c1nc(Cl)c(Cl)c(N)c1Cl | 0 | -35 | 6 | 4 | 9 | nt
COc1ccc(C2=NOC(C(=O)NCc3ccco3)C2)cc1 (stereo not given) | nt | -97 | -31 | 1 | 41 | 12
O=S(=O)(c1ccccc1)c1ccc(C(F)(F)F)cn1 | 44* | -8 | -11 | 0 | 5 | nt
COc1ccc2c(c1OC)CN(C)CCc1cc3c(cc1C(=O)C2)OCO3 | 43* | -25 | 21 | 1 | 3 | nt
COc1ccc2c3c(n(C)c2c1)[C@@H](CO)N(C)CC31CN(S(C)(=O)=O)C1 | 0 | nt | nt | nt | nt | nt
O=C(NC1CCCc2ccccc21)c1ccccc1 (stereo not given) | 0 | -7 | -2 | 1 | -5 | nt
CCC(=O)Nc1ccc2c(c1)C(=O)N(C)[C@@H]1CC[C@H](CC(=O)NCc3ccccc3Cl)O[C@H]1CO2 | 0 | nt | nt | nt | nt | -1[16.7 µM]
C/C(=N/NC(=O)c1ccco1)c1cccc(NC(=O)c2ccc(C)s2)c1 | 1.5* | -65 | -41 | -4 | -49 | -1
CCCCn1c(O)c(N=NC(=O)c2ccncc2)c2cc(Br)ccc21 | 44* | -23 | -16 | 4 | -9 | -3
O=C(c1ccccc1F)N(Cc1cccnc1)Cc1cc2cc3c(cc2[nH]c1=O)OCCO3 | 43* | 5 | 9 | -3 | 0 | -6
CCS(=O)(=O)N1CCCC(C(=O)c2ccc(OC)cc2C)C1 (stereo not given) | 0 | -28 | -1 | 3 | -2 | nt
CCN(CC)CC(=O)Nc1c(C)cccc1C | 0 | nt | 14 | nt | -1 | -5
O=C(COC(=O)Cn1cnc2ccccc21)Nc1cc(S(=O)(=O)N2CCOCC2)ccc1Cl | 0 | -6 | 10 | 2 | 3 | -6
COc1ccc(S(=O)(=O)N2CCOCC2)cc1NC(=O)[C@@H]1CCCN1C(=O)c1cccs1 | 43* | -23 | 19 | 3 | 18 | nt
CO[C@@H]1CN(C)C(=O)c2cc(NC(C)=O)ccc2OC[C@H](C)N(C(=O)c2ccc(F)cc2)C[C@@H]1C | 0 | nt | nt | nt | nt | nt
C[C@H](CO)N1C[C@H](C)[C@@H](CN(C)C(=O)Nc2ccc(C(F)(F)F)cc2)Oc2ccc(NC(=O)Nc3ccccc3)cc2C1=O | 19*! | 0 | -2 | nt | -5 | -5[16.7 µM]
C[C@@H]1CN([C@H](C)CO)C(=O)c2cc(NS(=O)(=O)c3ccc(F)cc3)ccc2O[C@@H](C)CCCCO[C@@H]1CN(C)S(=O)(=O)c1cn(C)cn1 | 0 | nt | nt | nt | nt | 16[16.7 µM]
COC(C(=O)NCc1ccc(C)cc1)c1ccccc1 (stereo not given) | 43* | -13 | -24 | 2 | -8 | -1
Cc1ccc(C(=O)O/N=C(\N)c2ccccn2)cc1 | 0 | -75 | -161 | 1 | -77 | 4
Cc1ccc(/C=C/C(=O)N2CC(=O)Nc3ccccc32)o1 | 44* | -2 | -1 | -4 | -5 | nt
O=C(c1ccco1)N1CCN(Cc2cc(=O)c(OCc3ccccc3)co2)CC1 | 0 | 5 | -10 | 2 | 0 | 1
CCSc1nc2ccccc2c(=O)n1Cc1ccc(F)cc1 | 44* | -5 | 1 | 1 | 0 | nt
Cc1ccc2nc(COc3ccc(Cl)cc3)cc(=O)n2c1 | 43* | -82 | -94 | 1 | -61 | nt

Screens as filed in PubChem.
